# Assay results of several laboratories.
# Compare with care: the assays were run in different laboratories.
# Organism: Staphylococcus aureus
SMILES,test,test system,conditions,quantity,value
CNC(=O)c1ccc2c(c1)NC(=O)/C2=C(\Nc1cccc(CN(C)C)c1)c1ccccc1,microbial growth,NCTC8325,,MIC,> 30 µM
C#CCCCCCCCCCCCC(O)CC(O)CO (centres unmarked),"microbial growth, broth dilution",ATCC33591 MRSA,drug-resistant strain,IC50,86.3 µg/mL
O=C(O)CN1C(=O)/C(=C/c2ccc(-c3ccc(N(c4ccccc4)c4ccccc4)cc3)cc2)SC1=S,"microbial killing, broth dilution",ATCC6538,,MBC,7.8 µg/mL
[H]/N=C(/N)N[C@H]1[C@H](O)[C@@H](O)[C@H](O[C@@H]2O[C@@H](C)[C@](O)(C=O)[C@H]2O[C@@H]2O[C@@H](CO)[C@H](O)[C@@H](O)[C@@H]2NC)[C@@H](N/C(N)=N\[H])[C@@H]1O,"microbial growth, well diffusion",NCIM5021,500 µg/mL,inhibition zone,22 mm
Cc1cc(C)c(NC(=O)Nc2ccc3c(c2)OC(F)(F)O3)c(C)c1,microbial growth,NCTC8325,,MIC,> 100 µM
Cc1ccc2nc(-n3nc(CC(C)C)c4c3-c3ccccc3C4=O)sc2c1,"microbial growth, well diffusion",NCIM5021,125 µg/mL,inhibition zone,11 mm
N#C/C(=C\c1ccc(O)c(O)c1)C(=O)NCc1ccccc1,microbial growth,NCTC8325,,MIC,> 30 µM
O=C(N[C@H](CO)[C@H](O)c1ccc([N+](=O)[O-])cc1)C(Cl)Cl,microbial growth,ATCC700699,,MIC90,62.5 µg/mL
CNC(=O)c1ccc(C)c(-n2c(C)cc(OCc3ccc(F)cc3F)c(Br)c2=O)c1,microbial growth,NCTC8325,,MIC,> 30 µM
Cc1nn(-c2nc3ccc(Cl)cc3s2)c2c1C(=O)c1ccccc1-2,"microbial growth, well diffusion",NCIM5021,1000 µg/mL,inhibition zone,11 mm
C=CCCCCCCCCCCCC(O)CC(O)CO (centres unmarked),"microbial growth, broth dilution",ATCC29213,,IC50,> 200 µg/mL
O=C(Sc1cccccc1=O)c1cccc(C(F)(F)F)c1,"microbial growth, broth dilution",ATCC29213,,MIC80,> 100 µM
CN[C@H](CC(C)C)C(=O)N[C@H]1C(=O)N[C@@H](CC(N)=O)C(=O)N[C@H]2C(=O)N[C@H]3C(=O)N[C@H](C(=O)N[C@H](C(=O)O)c4cc(O)cc(O)c4-c4cc3ccc4O)[C@H](O)c3ccc(c(Cl)c3)Oc3cc2cc(c3O[C@@H]2O[C@H](CO)[C@@H](O)[C@H](O)[C@H]2O[C@H]2C[C@](C)(N)[C@H](O)[C@H](C)O2)Oc2ccc(cc2Cl)[C@H]1O,"microbial growth, disc diffusion",ATCC29213,"62.5 µg/disc, 24 h",inhibition zone,18 mm
COC(=O)/C(=C1/OC(=O)C(c2ccccc2)=C1O)c1ccccc1,microbial growth,ATCC6538,,IC50,32 µM
O=C1NC(=S)N/C1=C\c1ccc(-c2ccc(N(c3ccccc3)c3ccccc3)cc2)cc1,"microbial killing, broth dilution",ATCC43300,,MBC,> 1000 µg/mL
CC(=O)c1c(C)c2cnc(Nc3ccc(N4CCNCC4)cn3)nc2n(C2CCCC2)c1=O,microbial growth,NCTC8325,,MIC,> 30 µM
O=C(O)CN1C(=O)/C(=C/c2ccc(-c3ccc(N(c4ccccc4)c4ccccc4)cc3)c3ccccc23)SC1=S,"microbial killing, broth dilution",ATCC6538,,MBC,> 1000 µg/mL
O=C(Cc1ccccc1)Sc1cccccc1=O,"microbial growth, broth dilution",ATCC29213,,MIC80,> 100 µM
CCOc1ccc(-c2nc3ccc(C)cc3[nH]2)cc1,"microbial growth, broth dilution",ATCC29213 MSSA,,MIC,128 µg/mL
CC(C(=O)O)N1C2=NC(c3ccc(Cl)cc3)c3c([nH]c(=O)[nH]c3=O)N2NC1(C)c1ccccc1O (centres unmarked),microbial growth,ATCC25923,"10 µg/mL, 24 h",inhibition zone,14 mm
CC(=O)NC[C@H]1CN(c2ccc(N3CCOCC3)c(F)c2)C(=O)O1,"microbial killing, broth dilution",NRS107,,MBC,16 µM
O=C(O)CN1C(=O)/C(=C/c2ccc(-c3ccc(N(c4ccccc4)c4ccccc4)cc3)c3ccccc23)NC1=S,"microbial killing, broth dilution",ATCC25923,,MBC,> 1000 µg/mL
CC(C)Cc1nn(-c2nc3ccc(Cl)cc3s2)c2c1C(=O)c1ccccc1-2,"microbial growth, well diffusion",NCIM5021,500 µg/mL,inhibition zone,11 mm
CC(C)c1ccc(O)c(=O)cc1,"microbial growth, broth dilution",ATCC29213,,MIC80,66.7 µM
Cc1cc2c(F)c(Oc3ncnn4cc(OC[C@@H](C)O)c(C)c34)ccc2[nH]1,microbial growth,NCTC8325,,MIC,> 30 µM
Cc1nn(-c2nc3ccc(Br)cc3s2)c2c1C(=O)c1ccccc1-2,"microbial growth, well diffusion",NCIM5021,500 µg/mL,inhibition zone,12 mm
C=CC(=O)Nc1cccc(Sc2nc(Nc3ccc(N4CCN(C)CC4)cc3)ncc2Cl)c1,microbial growth,NCTC8325,,MIC,> 30 µM
O=C(O)CN1C(=O)/C(=C/c2c3ccccc3c(-c3ccc(N(c4ccccc4)c4ccccc4)cc3)c3ccccc23)NC1=S,"microbial killing, broth dilution",ATCC43300,,MBC,> 1000 µg/mL
CO[C@H]1C[C@@H]2CC[C@@H](C)[C@@](O)(O2)C(=O)C(=O)N2CCCC[C@H]2C(=O)O[C@H]([C@H](C)C[C@@H]2CC[C@@H](OC(=O)C(C)(CO)CO)[C@H](OC)C2)CC(=O)[C@H](C)/C=C(\C)[C@@H](O)[C@@H](OC)C(=O)[C@H](C)C[C@H](C)/C=C/C=C/C=C/1C,microbial growth,NCTC8325,,MIC,> 30 µM
O=C1NC(=S)S/C1=C\c1c2ccccc2c(-c2ccc(N(c3ccccc3)c3ccccc3)cc2)c2ccccc12,"microbial killing, broth dilution",ATCC43300,,MBC,> 1000 µg/mL
COc1ccc2nc(-n3nc(C)c4c3-c3ccccc3C4=O)sc2c1,"microbial growth, well diffusion",NCIM5021,250 µg/mL,inhibition zone,12 mm
O=C1NC(=S)N/C1=C\c1ccc(-c2ccc(N(c3ccccc3)c3ccccc3)cc2)c2ccccc12,"microbial killing, broth dilution",ATCC43300,,MBC,> 1000 µg/mL
Cc1nn(-c2nc3ccccc3s2)c2c1C(=O)c1ccccc1-2,"microbial growth, well diffusion",NCIM5021,500 µg/mL,inhibition zone,11 mm
O=C1NC(=S)S/C1=C\c1ccc(-c2ccc(N(c3ccccc3)c3ccccc3)cc2)c2ccccc12,"microbial killing, broth dilution",ATCC25923,,MBC,> 1000 µg/mL
COc1ccc2nc(-n3nc(CC(C)C)c4c3-c3ccccc3C4=O)sc2c1,"microbial growth, well diffusion",NCIM5021,125 µg/mL,inhibition zone,12 mm
